{"source": "ChEMBL document CHEMBL4610063", "about": "“Mangiferin: A promising natural xanthone from Mangifera indica for the control of acyclovir - resistant herpes simplex virus 1 infection” (Bioorg Med Chem, 2020)", "key": {"Human alphaherpesvirus 1 [1]": {"tested_on": "Human alphaherpesvirus 1", "assay": "Antiviral activity against ACV-resistant Herpes simplex virus 1 AR-29 infected in African green monkey Vero cells assessed as inhibition of viral infection at 3.12 ug/ml measured after 72 hrs by crystal violet staining based plaque reduction assay relative to control", "format": "functional", "conditions": "Human alphaherpesvirus 1, AR-29, Vero", "method_in_brief": "(§1)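 Plaque reduction in Vero cells. Mangiferin at 3.12, 6.25, 12.5 or 25 μg/mL is added at infection (0 h) with HSV-1 (10^5 PFU/mL). Agarose overlay with 25 mM MgCl2, 72 h at 37 °C/5% CO2, 20% formaldehyde fix, 0.5% crystal violet stain. %VI is taken against virus control. IC50 comes from linear regression of inhibition curves. Triplicate independent experiments.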"}, "Human alphaherpesvirus 1 [2]": {"tested_on": "Human alphaherpesvirus 1", "assay": "Antiviral activity against ACV-resistant Herpes simplex virus 1 AR-29 infected in African green monkey Vero cells assessed as inhibition of viral infection at 12.5 ug/ml measured after 72 hrs by crystal violet staining based plaque reduction assay relative to control", "format": "functional", "conditions": "Human alphaherpesvirus 1, AR-29, Vero", "method_in_brief": "as §1"}, "Human alphaherpesvirus 1 [3]": {"tested_on": "Human alphaherpesvirus 1", "assay": "Antiviral activity against ACV-resistant Herpes simplex virus 1 AR-29 infected in African green monkey Vero cells assessed as inhibition of viral infection at 25 ug/ml measured after 72 hrs by crystal violet staining based plaque reduction assay relative to control", "format": "functional", "conditions": "Human alphaherpesvirus 1, AR-29, Vero", "method_in_brief": "as §1"}, "[4]": {"assay": "Selectivity index, ratio of CC50 for African green monkey Vero cells to IC50 for Herpes simplex virus 1 KOS infected in African green monkey Vero cells", "format": "toxicity", "conditions": "read-out: Ratio CC50/IC50", "method_in_brief": "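SI = CC50 (Vero, MTT, 72 h) / IC50 from plaque reduction with mangiferin added at infection (0 h) against HSV-1 AR-29 or KOS; IC50 by linear regression of viral inhibition curves.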"}, "Human alphaherpesvirus 1 [5]": {"tested_on": "Human alphaherpesvirus 1", "assay": "Antiviral activity against ACV-sensitive Herpes simplex virus 1 KOS infected in African green monkey Vero cells assessed as suppression of viral replication by measuring reduction in ICP4 production at 12.5 ug/ml measured after 24 hrs by immunofluorescence assay relative to control", "format": "functional, strain KOS", "parameters": "scale not given: the % may be the effect or the level left", "method_in_brief": "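Vero cells on coverslips infected with HSV-1 KOS and given mangiferin 1.56–12.5 μg/mL at 0 h. At 24 h cells fixed in cold acetone, blocked with skim milk, stained with mouse anti-ICP4 and FITC anti-mouse IgG; 100 cells per coverslip scored by fluorescence microscopy. Inhibition relative to infected untreated cells; duplicate independent experiments.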"}, "Human alphaherpesvirus 1 [6]": {"tested_on": "Human alphaherpesvirus 1", "assay": "Antiviral activity against ACV-resistant Herpes simplex virus 1 AR-29 infected in female Balb/c mouse assessed as reduction in skin lesion at 0.7% w/w applied topically 5 times a day at 3 hrs interval for 10 days", "format": "functional, organism-based", "method_in_brief": "(§2)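 Balb/c mice, 5 weeks old, six per group. Right mid-flank depilated under i.p. anaesthesia, needle-scarified 24 h later and inoculated with 70 μL HSV-1 AR-29 (10^5 PFU/mL). Topical 0.7% w/w O/W emulsion or ACV cream (50 mg/g) starts 4 h post-infection, 5 times daily for 10 days. Lesions are scored daily.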"}, "Human alphaherpesvirus 1 [7]": {"tested_on": "Human alphaherpesvirus 1", "assay": "Virucidal activity against ACV-resistant Herpes simplex virus 1 AR-29 infected in African green monkey Vero cells assessed as inhibition of viral inhibition at 3.12 to 25 ug/mL measured after 1 hr by plaque reduction assay", "format": "functional, organism-based", "method_in_brief": "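HSV-1 AR-29 suspension is incubated with mangiferin (3.12–25 μg/mL) for 1 h at 37 °C, then titrated by plaque reduction on Vero cells. Agarose/MgCl2 overlay, 72 h, crystal violet stain. %VI is taken against virus control. Triplicate independent experiments.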"}, "Human alphaherpesvirus 1 [8]": {"tested_on": "Human alphaherpesvirus 1", "assay": "Virucidal activity against ACV-sensitive Herpes simplex virus 1 KOS infected in African green monkey Vero cells assessed as inhibition of viral inhibition at 25 ug/mL measured after 1 hr by plaque reduction assay relative to control", "format": "functional", "conditions": "Human alphaherpesvirus 1, strain KOS", "method_in_brief": "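HSV-1 KOS suspension incubated with mangiferin (3.12–25 μg/mL) 1 h at 37 °C, then put on Vero cells for plaque reduction: agarose overlay with MgCl2, 72 h, crystal violet staining. %VI against virus control; triplicate independent experiments.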"}, "Human alphaherpesvirus 1 [9]": {"tested_on": "Human alphaherpesvirus 1", "assay": "Antiviral activity against ACV-resistant Herpes simplex virus 1 AR-29 infected in African green monkey Vero cells assessed as inhibition of viral adsorption at 25 ug/mL preincubated for 30 mins and measured after 1 hr by plaque reduction assay relative to control", "format": "functional", "conditions": "Human alphaherpesvirus 1, AR-29, Vero", "method_in_brief": "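Vero cells pre-chilled 30 min at 4 °C, then given mangiferin (3.12–25 μg/mL) together with HSV-1 AR-29 (10^5 PFU/mL) for 1 h adsorption at 4 °C. Plaque reduction assay follows: nutrient agarose overlay with 25 mM MgCl2, 72 h at 37 °C/5% CO2, formaldehyde fixation, crystal violet stain. %VI = [1 − PFU treated/PFU virus control] × 100.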"}, "Human alphaherpesvirus 1 [10]": {"tested_on": "Human alphaherpesvirus 1", "assay": "Antiviral activity against ACV-sensitive Herpes simplex virus 1 KOS infected in African green monkey Vero cells assessed as inhibition of viral adsorption at 25 ug/mL preincubated for 30 mins and measured after 1 hr by plaque reduction assay", "format": "functional, organism-based", "conditions": "strain KOS", "method_in_brief": "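Vero cells pre-chilled 30 min at 4 °C, then given mangiferin (3.12–25 μg/mL) together with HSV-1 KOS (10^5 PFU/mL); 1 h adsorption at 4 °C, then plaque reduction: agarose/DMEM overlay with 25 mM MgCl2, 72 h at 37 °C, formaldehyde fixation, crystal violet stain. %VI = 1 − PFU treated/PFU virus control; triplicate independent experiments.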"}, "Human alphaherpesvirus 1 [11]": {"tested_on": "Human alphaherpesvirus 1", "assay": "Antiviral activity against ACV-resistant Herpes simplex virus 1 AR-29 infected in male Balb/c mouse assessed as reduction in ulcerated lesion at 0.7% w/w applied topically 5 times a day at 3 hrs interval for 10 days measured on day 5 post infection", "format": "functional, organism-based", "method_in_brief": "as §2"}, "[12]": {"assay": "Toxicity in Balb/c mouse infected with ACV-resistant Herpes simplex virus 1 AR-29 assessed as effect on body weight at 0.7% w/w applied topically 5 times a day at 3 hrs interval for 10 days measured on day 10 post infection", "conditions": "in vivo, topical_or_ocular"}, "Human alphaherpesvirus 1 [13]": {"tested_on": "Human alphaherpesvirus 1", "assay": "Antiviral activity against ACV-resistant Herpes simplex virus 1 AR-29 infected in male Balb/c mouse assessed as change in dermis thickness at 0.7% w/w applied topically 5 times a day at 3 hrs interval for 10 days measured on day 10 post infection by H and E staining based histological analysis", "format": "functional, organism-based"}, "Human alphaherpesvirus 1 [14]": {"tested_on": "Human alphaherpesvirus 1", "assay": "Antiviral activity against ACV-resistant Herpes simplex virus 1 AR-29 infected in male Balb/c mouse assessed as change in epidermis thickness at 0.7% w/w applied topically 5 times a day at 3 hrs interval for 10 days measured on day 10 post infection by H and E staining based histological analysis", "format": "functional, organism-based"}, "Human alphaherpesvirus 1 [15]": {"tested_on": "Human alphaherpesvirus 1", "assay": "Antiviral activity against ACV-sensitive Herpes simplex virus 1 KOS infected in male Balb/c mouse assessed as change in dermis thickness at 0.7% w/w applied topically 5 times a day at 3 hrs interval for 10 days measured on day 10 post infection by H and E staining based histological analysis", "conditions": "strain KOS"}, "Human alphaherpesvirus 1 [16]": {"tested_on": "Human alphaherpesvirus 1", "assay": "Antiviral activity against ACV-sensitive Herpes simplex virus 1 KOS infected in female Balb/c mouse assessed as change in dermis thickness at 0.7% w/w applied topically 5 times a day at 3 hrs interval for 10 days measured on day 10 post infection by H and E staining based histological analysis", "conditions": "strain KOS"}, "Human alphaherpesvirus 1 [17]": {"tested_on": "Human alphaherpesvirus 1", "assay": "Antiviral activity against ACV-sensitive Herpes simplex virus 1 KOS infected in female Balb/c mouse assessed as change in epidermis thickness at 0.7% w/w applied topically 5 times a day at 3 hrs interval for 10 days measured on day 10 post infection by H and E staining based histological analysis", "conditions": "strain KOS"}}, "note": "Active and inactive are the calls of the source. No cut-off for these calls is given here."}
{"smiles": "O=c1c2cc(O)c(O)cc2oc2cc(O)c([C@@H]3O[C@H](CO)[C@@H](O)[C@H](O)[C@H]3O)c(O)c12", "note": "[MANGIFERIN]", "values": [{"measurement": "inhibition at 3.12 µg/mL", "setting": "Human alphaherpesvirus 1 [1]", "result": 57.6, "unit": "%"}, {"measurement": "inhibition at 12.5 µg/mL", "setting": "Human alphaherpesvirus 1 [2]", "result": 100, "unit": "%"}, {"measurement": "inhibition at 25 µg/mL", "setting": "Human alphaherpesvirus 1 [3]", "result": 100, "unit": "%"}, {"measurement": "selectivity ratio", "setting": "[4]", "result": "> 143"}, {"measurement": "Activity", "setting": "Human alphaherpesvirus 1 [5]", "result": 29.6, "unit": "%"}, {"measurement": "Activity", "setting": "Human alphaherpesvirus 1 [6]", "result": "Active"}, {"measurement": "inhibition", "setting": "Human alphaherpesvirus 1 [7]", "result": "Active"}, {"measurement": "inhibition at 25 µg/mL", "setting": "Human alphaherpesvirus 1 [8]", "result": 74.8, "unit": "%"}, {"measurement": "inhibition at 25 µg/mL", "setting": "Human alphaherpesvirus 1 [9]", "result": 74, "unit": "%"}, {"measurement": "inhibition", "setting": "Human alphaherpesvirus 1 [10]", "result": "Active"}, {"measurement": "Activity", "setting": "Human alphaherpesvirus 1 [11]", "result": "Active"}, {"measurement": "Activity", "setting": "[12]", "result": "Non-Toxic"}, {"measurement": "Activity", "setting": "Human alphaherpesvirus 1 [13]", "result": "inactive"}, {"measurement": "Activity", "setting": "Human alphaherpesvirus 1 [14]", "result": "inactive"}, {"measurement": "Activity", "setting": "Human alphaherpesvirus 1 [15]", "result": "inactive"}, {"measurement": "Activity", "setting": "Human alphaherpesvirus 1 [16]", "result": "inactive"}, {"measurement": "Activity", "setting": "Human alphaherpesvirus 1 [17]", "result": "inactive"}]}
